High-throughput results: PubChem BioAssay, several laboratories
In the library only some 2.3% were active in any assay of this set; here they are far more common.
Fh CTSL1 inh: Fasciola hepatica cathepsin L1 inhibitors, primary screen, counter-screen for PFM18AAP inhibitor project, biochemical, QFRET, fluorogenic peptide substrate; AID 1906, 2009; inhibition, % at 5.96 µM; 0.49% of 300,000 active; recombinant F. hepatica cathepsin L1, Z-Leu-Arg-MCA fluorescence;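 active = inhibition above the mean of all tested compounds plus 3 SD, set per screening campaign, cut at about 17% in these data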;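 note: 0% = plate median of test compound wells and 100% = 1 µM Z-Phe-Ala-diazomethylketone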
PREPL inh: PREPL enzyme inhibitors, primary screen, biochemical, fluorescence polarization | Prolyl endopeptidase-like (Homo sapiens), Q4J6C6 | recombinant PREPL, fluorescence polarization activity-based probe | inhibition, % at 5.96 µM | 0.68% of 320,000 active; in the data active = inhibition above about 43%;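 note: 0% = enzyme with DMSO and 100% = wells lacking enzyme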
PP5 primary: PP5 phosphatase inhibitors, primary screen, biochemical, fluorescence. 0.18% of 320,000 active. Serine/threonine-protein phosphatase 5 (Homo sapiens), P53041. inhibition, % at 6.7 µM. purified PP5c, OMFP substrate fluorescence;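 active = inhibition above the campaign's mean inhibition across all tested compounds plus 3 SD, cut at about 9.5% in these data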;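 note: 0% = DMSO only and 100% = 100 µM cantharidin control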
UBC13 inh: UBC13 polyubiquitin chain formation inhibitors, primary screen, biochemical, TR-FRET, uHTS; Ubiquitin-conjugating enzyme E2 N (Homo sapiens), P61088; inhibition, % at 20 µM; 0.47% of 330,000 active; AID 485273, 2010; in the data active = inhibition above about 45%, passing the limit was not always enough
Target sequence (P61088 whole entry, looked up): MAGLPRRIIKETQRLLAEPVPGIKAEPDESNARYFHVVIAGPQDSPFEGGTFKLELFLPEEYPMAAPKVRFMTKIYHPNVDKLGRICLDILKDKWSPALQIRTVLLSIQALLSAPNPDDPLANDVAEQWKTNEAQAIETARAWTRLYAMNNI
PP1 counter: PP1-alpha phosphatase inhibitors, primary screen, counter-screen for PP5 inhibitor project, biochemical, fluorescence, OMFP substrate, single point; 0.9% of 320,000 active; Serine/threonine-protein phosphatase PP1-alpha catalytic subunit (Homo sapiens), P62136; inhibition, % at 6.7 µM; AID 2235, 2010; purified PP1alpha;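 active = inhibition above the mean inhibition of all tested compounds plus 3 SD, computed separately for each screening campaign, cut at about 15% in these data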
Target sequence (P62136 whole entry, looked up): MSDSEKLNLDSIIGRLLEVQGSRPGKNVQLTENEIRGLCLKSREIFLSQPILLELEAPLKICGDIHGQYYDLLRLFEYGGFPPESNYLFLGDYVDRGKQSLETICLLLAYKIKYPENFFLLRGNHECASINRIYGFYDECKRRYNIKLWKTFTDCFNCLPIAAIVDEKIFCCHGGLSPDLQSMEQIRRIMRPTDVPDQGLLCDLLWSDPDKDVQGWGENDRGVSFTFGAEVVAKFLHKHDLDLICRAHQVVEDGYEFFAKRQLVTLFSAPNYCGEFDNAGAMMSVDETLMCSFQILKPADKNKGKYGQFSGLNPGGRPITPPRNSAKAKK
UCH37 DUB inh: inhibitors of human UCH37 deubiquitinase, primary screen, biochemical, Ub-AMC cleavage, fluorescence; Ubiquitin carboxyl-terminal hydrolase isozyme L5 (Homo sapiens), Q9Y5K5; purified proteasome/UCH37; inhibition, % (no concentration beside the values); 0.33% of 330,000 active; AID 588478, 2011;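 active = mean inhibition over replicate wells above about 20%, limit read from the data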;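 note: 0% = compound-free wells with enzyme and 100% = wells lacking proteasome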
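Schedule: 30 min plus 25 min, room temperature / Material: human UCH37 within purified proteasomes / Technique: AMC fluorescence intensity at 355/460 nm / Buffer or medium: pH 7.4 Tris-HCl (50 mM) with ovalbumin, ATP-MgCl2, DTT / Controls: wells without proteasome as full block, compound-free enzyme plus substrate as uninhibited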
* = called active by the depositor.

CCOc1ccccc1Nc1nc(-c2sc(NC(=O)c3ccccc3)nc2C)cs1 was read as Fh CTSL1 inh -4, PREPL inh 11, PP5 primary 2, UBC13 inh 69* and PP1 counter 7.
Screening NC(=N\N=Cc1ccccc1)/C(N)=N/N=Cc1ccccc1 returned UCH37 DUB inh 3.
COc1cc(NCCCC(C)N)c2ncccc2c1 (stereo not given) was read as UCH37 DUB inh -1.
COc1ccc(CNC(=O)Oc2ccccc2)cc1Cl was read as Fh CTSL1 inh 19*, PREPL inh -12, PP5 primary -1, UBC13 inh 5, PP1 counter 4 and UCH37 DUB inh 7.
`NC(N)=N/N=C/c1ccc(OCc2ccccc2Cl)cc1` gave Fh CTSL1 inh -2, PREPL inh 14, PP5 primary 4, UBC13 inh 74* and PP1 counter 17*.
For CCc1ccc(Nc2n[n+](-c3ccccc3)c(-c3cccc(C)c3)s2)cc1 the results were Fh CTSL1 inh 3, PREPL inh 14, PP5 primary 2, UBC13 inh 13, PP1 counter 11 and UCH37 DUB inh 1.
Screening O=C(CSc1ccc(Cl)cc1)N1CCN(c2ccc(Cl)cc2[N+](=O)[O-])CC1 returned Fh CTSL1 inh 7, PREPL inh -20, PP5 primary 2, UBC13 inh 0, PP1 counter 5 and UCH37 DUB inh 1.
Cc1ccc(NC(=O)CN(C)C(=O)C(C)OC(=O)CNC(=O)c2ccc(Cl)c([N+](=O)[O-])c2)cc1 (stereo not given) was read as Fh CTSL1 inh 28*, PREPL inh -9, PP5 primary 0, UBC13 inh 2, PP1 counter -2 and UCH37 DUB inh 2.
Cc1ccc(-n2c(SCC(=O)Nc3ccc4c5c(cccc35)CC4)nc(O)cc2=O)cc1 was read as Fh CTSL1 inh 1, PREPL inh 1, PP5 primary 2, UBC13 inh -10, PP1 counter 16* and UCH37 DUB inh 0.
`Cc1ccc(-n2c(N)c(C(=O)Nc3c(C)n(C)n(-c4ccccc4)c3=O)c3nc4ccccc4nc32)cc1C` gave Fh CTSL1 inh 5, PREPL inh 43*, PP5 primary 1, UBC13 inh -18 and PP1 counter 11.
CCOC(=O)NN=Cc1cccc(OC)c1 was read as UCH37 DUB inh 6.
Screening Cc1[nH]c2ccc(C(=O)NCCCN3CCCC3)cc2c1C returned Fh CTSL1 inh -2, PREPL inh 14, PP5 primary 0, UBC13 inh 14, PP1 counter 0 and UCH37 DUB inh 3.
COc1ccc(NC(=O)N(C)C[C@H]2Oc3ccc(NS(=O)(=O)c4ccc(F)cc4)cc3C(=O)N([C@H](C)CO)C[C@@H]2C)cc1 was read as PREPL inh 10, UBC13 inh 7 and UCH37 DUB inh 3.
`CC(=NNC(=O)c1nc2ccccn2c1C)c1cccc([N+](=O)[O-])c1` gave UCH37 DUB inh 5.
`CC(=O)CS(=O)(=O)c1ccc(Oc2ccc(S(=O)(=O)CC(C)=O)cc2)cc1` gave Fh CTSL1 inh 24*, PREPL inh -22, PP5 primary 0, UBC13 inh -1, PP1 counter 1 and UCH37 DUB inh 4.
`Br/C(C=NNc1ccc2nncn2n1)=C\c1ccccc1` gave UCH37 DUB inh 5.
Screening O=C(CSc1nc2ccccc2c(=O)n1Cc1ccccc1)NCc1ccco1 returned Fh CTSL1 inh 3, PREPL inh 1, PP5 primary 0, UBC13 inh 6, PP1 counter 1 and UCH37 DUB inh 3.
CC(NC(=O)Cn1nc(C(F)(F)F)c2c1CCC2)c1ccccc1 (stereo not given) was read as Fh CTSL1 inh 17*, PREPL inh 8, PP5 primary 2, UBC13 inh 6, PP1 counter -1 and UCH37 DUB inh -2.
`COc1ccc(C(=O)Oc2cccc(/C=N/NC(N)=S)c2)cc1` gave Fh CTSL1 inh 5, PREPL inh 45*, PP5 primary 1, UBC13 inh 4 and PP1 counter -1.
COc1ccc(C=Nn2cnc3c([nH]c4ccc(C)cc43)c2=O)cc1CN1CCCC1 was read as UCH37 DUB inh 0.
CCOc1ccc(N2CC(C(=O)Nc3nnc(Cc4ccc(OC)cc4)s3)CC2=O)cc1 (stereo not given) was read as Fh CTSL1 inh 0, PREPL inh -4, PP5 primary 3, UBC13 inh 0, PP1 counter 16* and UCH37 DUB inh 1.
For CC(OC(=O)c1ccc([N+](=O)[O-])s1)C(=O)NC1CCCCC1C (stereo not given) the results were PREPL inh 30, PP5 primary 5, UBC13 inh -21, PP1 counter 0 and UCH37 DUB inh 23*.
`O=C(NN=C1CCS(=O)(=O)c2ccc(F)cc21)c1ccc(O)cc1` gave UCH37 DUB inh 3.
Screening CC(C)C[C@H](NC(=O)N1CC(=O)Nc2ccccc21)C(=O)N[C@H](C(=O)O)c1ccccc1 returned Fh CTSL1 inh 0, PREPL inh 0, PP5 primary 2, PP1 counter 2 and UCH37 DUB inh 2.
CC(=O)Nc1ccc(C=NNc2nc3ccccc3[nH]2)cc1 was read as UCH37 DUB inh 0.
`CCOC(=O)N1CCC(n2c(SCC(=O)NCCC3=CCCCC3)nc3ccccc3c2=O)CC1` gave Fh CTSL1 inh 2, PREPL inh -7, PP5 primary 1, UBC13 inh -2, PP1 counter 3 and UCH37 DUB inh 24*.
`CC(=O)Nc1ccc(S(=O)(=O)Oc2cccc(C=N/N=C3/NC(=O)C(CC(=O)O)S3)c2)cc1` (stereo not given) gave UCH37 DUB inh 9.
Screening CCCc1ccc(OCc2ccc(C(=O)O)o2)c(OC)c1 returned Fh CTSL1 inh -1, PREPL inh -2, PP5 primary 1, UBC13 inh 11, PP1 counter -4 and UCH37 DUB inh 4.
For FC(F)(F)c1ccc(C2[C@H]3CN(Cc4cccnc4)[C@H](c4ccccc4)C34CC2(c2ccccc2)C4)cc1 (stereo not given in full) the results were Fh CTSL1 inh -5, PREPL inh -6, PP5 primary 3, UBC13 inh 16, PP1 counter 16* and UCH37 DUB inh 4.
CC(C)(C)OC(=O)CNC(=O)c1nc[nH]c1C(=O)N1CCc2ccccc2C1 was read as Fh CTSL1 inh 2, PREPL inh 7, PP5 primary 1, UBC13 inh 7, PP1 counter 2 and UCH37 DUB inh 31*.
